Screens as filed in PubChem BioAssay.
Most compounds without a hit are left out; they make up all but 9.2% or so of the library.
ERa SRC1 pot: ER-alpha (human) coactivator binding potentiation. P03372. TR-FRET ERalpha-LBD/SRC-Cy5 coactivator binding, 2 h; 100 = basal binding, no effect. AID 639. hit rate 1.3% among 86,000. coactivator binding (% of control), % at 25.6 µM; in the data active = activity above about 200%;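 also: binding measured in presence of low estradiol as agonist stimulus; 0% = peptide alone without receptor and 100% = receptor with peptide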
H69AR inhibit: growth inhibitors of human H69AR lung tumor cells. H69AR lung tumor viability, ATP luminescence, 72 h; hits give low values. viability, % at 10 µM. hit rate 6% among 85,000. AID 598;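 active = viability at or below 40%; inactive = viability above 40%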;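 also: multidrug resistant small cell line overexpressing MRP-1 efflux transporter; 100% = mean luminescence of untreated control wells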
ERa coact inh: ER-alpha (human) coactivator binding inhibition | P03372 | TR-FRET ER-alpha LBD / SRC-1 peptide, estradiol-bound | inhibition, % at 25.6 µM | hit rate 1.7% among 86,000 | AID 629; in the data active = inhibition above about 50%;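 also: 0% = receptor plus peptide control and 100% = peptide only without receptor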
HUVEC inhibit: inhibitors of human endothelial cell proliferation; HUVEC proliferation, CellTiter-Glo luminescence, 72 h; hits give low values; AID 648; viability, % at 10 µM (by protocol); hit rate 1.1% among 86,000;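 active = viability at or below 30%; inactive = viability above 30%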;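 also: 100% = median luminescence of DMSO-only cell control wells on each plate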
ERb coact inh: ER-beta (human) coactivator binding inhibition. TR-FRET ER-beta LBD / SRC1-Cy5 peptide binding; receptor agonist-loaded with 1 µM estradiol. inhibition, % at 25.6 µM. hit rate 1.3% among 86,000. AID 633;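 active = compounds whose percent inhibition of the receptor-coactivator binding signal exceeds about 50% in the single-dose screen, limit read from the data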;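 also: 0% = receptor plus peptide wells without compound and 100% = peptide-only wells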
Target sequence (Q92731 whole entry, looked up, the tested form may be a part): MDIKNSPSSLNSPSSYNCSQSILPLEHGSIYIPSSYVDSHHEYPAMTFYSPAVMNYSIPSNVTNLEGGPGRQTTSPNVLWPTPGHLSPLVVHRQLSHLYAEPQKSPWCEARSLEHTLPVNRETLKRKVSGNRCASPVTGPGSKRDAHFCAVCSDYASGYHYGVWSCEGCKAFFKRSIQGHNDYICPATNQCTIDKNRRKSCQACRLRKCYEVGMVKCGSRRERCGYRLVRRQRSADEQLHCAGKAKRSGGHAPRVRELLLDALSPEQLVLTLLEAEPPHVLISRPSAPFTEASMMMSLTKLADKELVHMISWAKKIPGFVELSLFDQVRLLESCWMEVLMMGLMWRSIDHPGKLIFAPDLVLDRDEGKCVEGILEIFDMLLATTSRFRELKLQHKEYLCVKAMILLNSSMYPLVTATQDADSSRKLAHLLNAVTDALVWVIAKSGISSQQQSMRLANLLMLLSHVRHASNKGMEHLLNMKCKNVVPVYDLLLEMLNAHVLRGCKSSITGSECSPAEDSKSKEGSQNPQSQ
Fibroblast inh: blocks proliferation of human lung fibroblasts; LL 47 human lung fibroblast viability, ATP luminescence; hits give low values; viability, % at 10 µM; hit rate 1.1% among 85,000; AID 719;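 active = viability at or below 50% in the single dose screen; inactive = viability above 50%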;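 also: compound exposure lasted 72 h before the ATP readout; 100% = median luminescence of untreated cell-only wells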
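material = human LL 47 lung fibroblast cells | dosing = compounds added from tenfold dosing solution, 0.1% DMSO final | timing = overnight cell rest, 72 h compound treatment at 37 °C | measured by = CellTiter-Glo luminescence measuring cellular ATP | evaluation = % viability versus median cells-only luminescence | control set = cell-only wells, no compound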
An asterisk follows results filed as active; nt = no result shown; [ ] = dose if it differs, or a comment.

SMILES | ERa SRC1 pot | H69AR inhibit | ERa coact inh | HUVEC inhibit | ERb coact inh | Fibroblast inh
COCCCNC(=O)CN(c1cc(OC)ccc1OC)S(=O)(=O)c1ccccc1 | 97 | 101 | -13 | 96 | -19 | 94
CS(=O)(=O)N1CCN(c2ccccc2NC(=O)Cc2ccccc2)CC1 | 111 | 97 | -5 | 99 | -4 | 107
Cc1ccc2c(c1)c1ncnc(N3CCOCC3)c1n2C | 89 | 46 | -32 | 85 | -18 | 93
COC(=O)C1=CN(CC2CCCO2)C=C(C(=O)OC)C1c1ccccc1C(F)(F)F (configuration not stated) | 94 | 37* | -5 | 111 | -2 | 101
COc1ccc(Br)cc1C1NC(=O)c2c(sc3c2CCN(C)C3)N1 (configuration not stated) | 100 | 56 | -5 | 86 | 3 | 102
C=CCNc1nc(N)c(C(=O)c2ccc3c(c2)OCO3)s1 | 111 | 29* | -2 | 102 | -11 | 95
NC(=O)c1c(NC(=O)COC(=O)CSc2nnc(-c3ccc(Cl)cc3)o2)sc2c1CCC2 | 41 | 83 | 58*[fluorescence artefact?] | 91 | 46 | 99
CCOC(=O)N1CCC(Nc2cc(C)nc3c(-c4ccccc4OC)c(C)nn23)CC1 | 111 | 37* | -5 | 74 | -10 | 90
CCN(CC)S(=O)(=O)c1ccc2oc(C(=O)NC(C)C)c(C)c2c1 | 110 | 29* | -8 | 97 | 2 | 100
Nc1ccc(NC(=O)c2cccs2)c(Cl)c1 | 237*[fluorescence artefact?] | 99 | -6 | 84 | -8 | 105
CCCN(CCC)CC(=O)Nc1cccc2c1OCO2 | 107 | 93 | 0 | 89 | 6 | 98
COc1ccc2c(C)cc(SCC(=O)c3ccc4c(c3)OCO4)nc2c1 | 300*[fluorescence artefact?] | 48 | 16 | 81 | 12 | 89
COC(=O)c1ccccc1NC(=O)c1ccccc1N(C)S(C)(=O)=O | 95 | 87 | 0 | 91 | -10 | 98
COc1ccccc1-c1nc(-c2ccccn2)no1 | 104 | 40* | -2 | 60 | 1 | 53
COc1ccc(OC)c(NC(=O)c2cc(-c3ccc(C)cc3O)n[nH]2)c1 | 120 | nt | 70* | 107 | 40 | 103
O=S(=O)(c1ccc(N2CCC(c3ccc(Cl)cc3)=N2)cc1)N(CCO)CCO | 74 | 13* | 39 | 47 | 9 | 88
Cc1ccc(Cn2ncc3c(N4CCN(c5ccccc5C)CC4)ncnc32)cc1 | 121 | 76 | 0 | 63 | -5 | 86
CCN(CC)CCNC(=O)c1sc2nc(-c3ccccc3)cn2c1C | 111 | 87 | -5 | 104 | 8 | 93
O=C(CSc1nc2c([nH]c3ccccc32)c(=O)n1-c1cccc(Cl)c1)N1CCOCC1 | 44 | 100 | 91*[fluorescence artefact?] | 83 | 73*[fluorescence artefact?] | 91
Cc1ccc(/C(O)=C2/C(=O)C(=O)N(CCN3CCOCC3)C2c2cccs2)cc1 (configuration not stated) | 92 | 100 | -4 | 97 | -11 | 102
N#C/C(=C1\C(=O)Nc2c(Cl)cc(Cl)cc21)c1nnc2n1CCCCC2 | 111 | 36* | -12 | 85 | -10 | 99
Cc1cc(NC2CCCCC2)nc(-c2ccccc2O)n1 | 94 | 38* | -5 | 74 | -6 | 90
CCCC(=O)Nc1ccc(Cl)c(NC(=O)c2ccco2)c1 | 114 | 72 | 2 | 91 | 0 | 104
COc1ccc(OC)c(C(=O)CSc2nnc(Cc3cccs3)n2CCc2ccccc2)c1 | 111 | 69 | -4 | 84 | -5 | 88
CC(=O)c1ccc2c3c(cccc13)C(=O)N(c1c(C)nn(C)c1C)C2=O | 99 | 87 | -2 | 113 | 0 | 103
SMILES | ERa SRC1 pot | H69AR inhibit | ERa coact inh | HUVEC inhibit | ERb coact inh | Fibroblast inh
CCN(CC)c1ccc(-c2nc3cnccn3c2NC2CCCC2)cc1 | 84 | 46 | -6 | 87 | -12 | 91
CCOC(=O)c1c(NC(=O)Cn2c(C)nc3ccccc32)sc2c1CCC2 | 116 | 36* | 35 | 83 | 17 | 69
c1ccc(CSc2ncnc3c2oc2ccccc23)cc1 | 107 | 83 | 26 | 90 | 12 | 90
COC(=O)c1ccc(CC(=O)c2c(C)cc(O)cc2O)o1 | 75 | 93 | 35 | 107 | 52* | 108
COc1ccc(N=c2oc3c(OC)cccc3cc2C(=O)NCc2ccco2)cc1OC | 177 | 36* | 29 | 56 | 27 | 90
COc1ccc(C(=O)NCCc2nnc(SCC(=O)Nc3ccccc3C(C)C)n2C)cc1 | 99 | 85 | 5 | 88 | -9 | 99
CC(=O)OC(C(=O)Nc1ccccc1C)C(OC(C)=O)C(OC(C)=O)C(OC(C)=O)C(=O)Nc1ccccc1C (configuration not stated) | 114 | 92 | -7 | 96 | -6 | 101
Cn1c(=O)c2c(nc(SCc3cccnc3)n2Cc2ccc(F)cc2)n(C)c1=O | 87 | 95 | 21 | 86 | 4 | 83
O=C(c1ccco1)N1CCN(C(=O)c2nn3cccnc3c2Cl)CC1 | 124 | 97 | -1 | 95 | 3 | 97
O=C(Nc1sc2c(c1C(=O)NC1CC1)CCCCCC2)c1ccco1 | 197 | 30* | 37 | 93 | 24 | 99
O=C(Nc1ccc(-c2noc(COc3ccccc3Cl)n2)cc1)c1ccco1 | 83 | 29* | 40 | 35 | 26 | 99
CS(=O)(=O)N(CCc1ccccc1)CC(=O)N1CCc2ccccc2C1 | 127 | 84 | -1 | 93 | -3 | 97
Oc1ccc(-c2cn3c(n2)SCC3)cc1 | 114 | 91 | -8 | 93 | 67*[fluorescence artefact?] | 99
CC1Cc2ccccc2N1C(=O)CSc1nnc(CNc2ccccc2)o1 (configuration not stated) | 95 | 88 | -5 | 86 | -6 | 91
Cc1ccc2c(c1)cc(CN(CCc1ccccc1)C(=O)N1CCOCC1)c1nnnn12 | 113 | 58 | 65*[fluorescence artefact?] | 83 | -4 | 89
COc1ccccc1-n1c(CNC(=O)COc2ccccc2)n[nH]c1=S | 98 | 92 | -6 | 95 | 0 | 94
CCC(=O)Nc1nonc1-c1nc2ccccc2n1Cc1ccc(Cl)c(Cl)c1 | 109 | 16* | 58*[fluorescence artefact?] | 38 | 51*[fluorescence artefact?] | 85
COc1ccc(-c2cc(C(F)(F)F)nc(SCC(N)=O)n2)cc1 | 106 | 95 | -1 | 96 | 37 | 102
Cc1nn(-c2ccccc2)c2[nH]c(=O)c(CNc3ccc(N4CCOCC4)cc3)cc12 | 101 | 18* | -34 | 76 | -6 | 94
CCOC(=O)C1CCCN(C(=O)c2cc3ncc(Br)cn3n2)C1 (configuration not stated) | 42 | 98 | 57* | 103 | 60*[fluorescence artefact?] | 93
CCN(CCNC(=O)C1CCN(S(C)(=O)=O)CC1)c1ccccc1 | 104 | 96 | 2 | 96 | 0 | 98
O=C(CSc1nc2ccccc2c(=O)n1-c1ccc(Cl)cc1)c1ccco1 | 101 | 70 | 8 | 76 | 8 | 84
C=CCn1c(SCC(=O)Nc2sccc2C(N)=O)nc2sc(C)c(C)c2c1=O | 195 | 46 | 35 | 60 | 31 | 66
Cc1nc(N2CCOCC2)c2cc(-c3ccccc3)sc2n1 | 94 | 81 | -2 | 83 | 2 | 87
